Test results reported in ChEMBL document CHEMBL1255368, “Posaconazole against Candida glabrata isolates with various susceptibilities to fluconazole” (2008).
≈ marks a conversion by molar mass, not a printed value. Calls of active or inactive are those of the source.

What was measured:
[1] = tested on: Nakaseomyces glabratus; test: Fungistatic activity against Candida glabrata isolate 4198 assessed as 99.9% reduction of initial fungal load at 0.5 times MIC after 48 hrs using colony count method by time-kill method; assay type: functional, organism-based
Outline: (§1)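 0.5 McFarland suspension from a 48-h plate, diluted 1:10 into MOPS-buffered RPMI 1640 with drug at 0.5× or 8× MIC. Shaken at 35°C; sampled at 0, 2, 4, 8 and 24 h, serially diluted and plated in triplicate on Sabouraud agar for 48 h at 35°C. Detection limit 20 CFU/ml; fungicidal = 99.9% fall from initial inoculum. Each isolate tested at least twice.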

[2] = tested on: Candida parapsilosis; test: Antifungal activity against Candida parapsilosis ATCC 22019 after 48 hrs by microdilution method; assay type: functional; details: Lodderomyces parapsilosis, ATCC 22019, 48 h
Outline: (§2)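 CLSI M27-A2 broth microdilution. Final ranges: POS, CAS, AMB 0.0078–8.0 μg/ml; FLC 0.125–64 μg/ml. Incubated at 35°C, read at 24 and 48 h by OD490. MIC for POS, FLC, CAS: first concentration giving 50% lower turbidity than control; for AMB: 90% lower. Run in quintuplicate; C. parapsilosis ATCC 22019 as quality control.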

[3] = tested on: Nakaseomyces glabratus; test: Fungicidal activity against Candida glabrata isolate 4198 assessed as 99.9% reduction of initial fungal load at 8 times MIC after 48 hrs using colony count method by time-kill method; assay type: functional, organism-based; details: in the assay text read “after 24 hrs” for “after 48 hrs”
Outline: (§3)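 Time-kill assay. The inoculum was set to 0.5 McFarland in water and diluted 1:10 into MOPS-buffered RPMI 1640 with drug at 0.5× or 8× MIC, then shaken at 35°C. Samples were taken at 0, 2, 4, 8 and 24 h, serially diluted and plated in triplicate on Sabouraud agar, with 48 h at 35°C. Detection limit was 20 CFU/ml. Fungicidal was defined as a 99.9% drop from the initial inoculum. Each isolate was tested at least twice.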

[4] = tested on: Nakaseomyces glabratus; test: Antifungal activity against Candida glabrata isolate 4205 after 48 hrs by microdilution method; assay type: functional; outline: as §2
[5] = tested on: Nakaseomyces glabratus; test: Fungistatic activity against Candida glabrata 4370 assessed as 99.9% reduction of int initial fungal load at 0.5 times MIC after 48 hrs using colony count method by time-kill method; assay type: functional, organism-based; outline: as §1
[6] = tested on: Nakaseomyces glabratus; test: Antifungal activity against Candida glabrata isolate 4370 after 48 hrs by microdilution method; assay type: functional; outline: as §2
[7] = tested on: Nakaseomyces glabratus; test: Antifungal activity against Candida glabrata isolate 4293 after 48 hrs by microdilution method; assay type: functional; outline: as §2
[8] = tested on: Nakaseomyces glabratus; test: Antifungal activity against Candida glabrata isolate 4198 after 48 hrs by microdilution method; assay type: functional; details: isolate 4198, 48 h; outline: as §2
[9] = tested on: Nakaseomyces glabratus; test: (§4) Antifungal activity against 2.44 x 10^8 CFU fluconazole-susceptible Candida glabrata isolate 4293 infected neutropenic CD1 mouse disseminated candidiasis model assessed as reduction in kidney tissue fungal burden at 1 mg/kg/day, ip administered 24 hrs post infection measured 7 days post infection by colony count method; assay type: functional, organism-based
Outline: (§5)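 Neutropenia induced in male CD1 mice (25 g) with cyclophosphamide 200 mg/kg i.p. on days −4, +1 and +4. Mice were infected i.v. via the tail vein (0.2 ml). Drug was given i.p. at […], starting 24 h post-challenge, for 6 consecutive days. Kidney pairs were homogenized on day 7 and plated on Sabouraud dextrose agar for CFU counts. Groups had 7–8 mice.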

[10] = tested on: Nakaseomyces glabratus; test: Fungicidal activity against Candida glabrata isolate 4205 assessed as 99.9% reduction of initial fungal load at 8 times MIC […] using colony count method by time-kill method; assay type: functional, organism-based; outline: as §3
[11] = tested on: Nakaseomyces glabratus; test: Fungicidal activity against Candida glabrata isolate 4293 assessed as 99.9% reduction of initial fungal load at 8 times MIC […] using colony count method by time-kill method; assay type: functional, organism-based
[12] = tested on: Nakaseomyces glabratus; test: Fungistatic activity against Candida glabrata isolate 4293 assessed as 99.9% reduction of initial fungal load at 0.5 times MIC after 48 hrs using colony count method by time-kill method; assay type: functional, organism-based; outline: as §1
[13] = tested on: Nakaseomyces glabratus; test: Fungistatic activity against Candida glabrata isolate 4205 assessed as 99.9% reduction of initial fungal load at 0.5 times MIC after 48 hrs using colony count method by time-kill method; assay type: functional, organism-based; outline: as §1
[14] = tested on: Nakaseomyces glabratus; test: as §4, with “1.04” for “2.44”; assay type: functional, organism-based; outline: as §5
[15] = tested on: Nakaseomyces glabratus; test: Fungistatic activity against Candida glabrata 4370 assessed as 99.9% reduction of int initial fungal load at 8 times MIC after 48 hrs using colony count method by time-kill method; assay type: functional, organism-based; outline: as §1
[16] = tested on: Candida parapsilosis; test: Fungistatic activity against Candida parapsilosis ATCC 22019 assessed as 99.9% reduction of int initial fungal load at 8 times MIC after 48 hrs using colony count method by time-kill method; assay type: functional, organism-based
[17] = tested on: Candida parapsilosis; test: Fungistatic activity against Candida parapsilosis ATCC 22019 assessed as 99.9% reduction of int initial fungal load at 0.5 times MIC after 48 hrs using colony count method by time-kill method; assay type: functional, organism-based
[18] = tested on: Nakaseomyces glabratus; test: Antifungal activity against Candida glabrata isolate 4370 after 24 hrs by microdilution method; assay type: functional; outline: as §2
[19] = tested on: Candida parapsilosis; test: Antifungal activity against Candida parapsilosis ATCC 22019 after 24 hrs by microdilution method; assay type: functional; details: Lodderomyces parapsilosis, ATCC 22019, 24 h
Outline: (§6)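 CLSI M27-A2 broth microdilution. Final drug ranges were 0.0078–8.0 μg/ml for POS, CAS and AMB, and 0.125–64 μg/ml for FLC. Plates were incubated at 35°C and read by OD490 at 24 h. The MIC was the first concentration giving 50% turbidity reduction versus control (POS, FLC, CAS) or 90% (AMB). Run in quintuplicate.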

[20] = tested on: Nakaseomyces glabratus; test: Antifungal activity against Candida glabrata isolate 4198 after 24 hrs by microdilution method; assay type: functional; details: isolate 4198, 24 h; outline: as §2
[21] = tested on: Nakaseomyces glabratus; test: Antifungal activity against Candida glabrata isolate 4293 after 24 hrs by microdilution method; assay type: functional; outline: as §6
[22] = tested on: Nakaseomyces glabratus; test: Antifungal activity against Candida glabrata isolate 4205 after 24 hrs by microdilution method; assay type: functional; outline: as §2
[23] = tested on: Nakaseomyces glabratus; test: Fungistatic activity against Candida glabrata isolate 4198 assessed as 99.9% reduction of initial fungal load at 8 times MIC after 48 hrs using colony count method by time-kill method; assay type: functional, organism-based; outline: as §1
[24] = tested on: Nakaseomyces glabratus; test: as §4, with “against” for “against 2.44 x 10^8 CFU”, “isolate 4205” for “isolate 4293”, “at 30” for “at 1”, “mg/kg/day, po” for “mg/kg/day, ip”; assay type: functional, organism-based
Outline: (§7)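 Male CD1 mice (25 g) made neutropenic with cyclophosphamide 200 mg/kg i.p. on days −4, +1 and +4, then infected i.v. via the lateral tail vein (0.2 ml). Dosing started 24 h post-challenge, once daily for 6 days, 0.2 ml: POS by oral gavage, FLC i.p. On day 7, homogenized kidneys (entire organ) plated on Sabouraud agar; CFU per kidney pair; 7–8 mice per group.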

[25] = tested on: Nakaseomyces glabratus; test: Fungistatic activity against Candida glabrata isolate 4293 assessed as 99.9% reduction of initial fungal load at 8 times MIC after 48 hrs using colony count method by time-kill method; assay type: functional, organism-based; outline: as §1
[26] = tested on: Nakaseomyces glabratus; test: as §4, with “at 25” for “at 1”; assay type: functional, organism-based; outline: as §7
[27] = tested on: Nakaseomyces glabratus; test: Antifungal activity against fluconazole-resistant Candida glabrata isolate 4198 infected neutropenic CD1 mouse disseminated candidiasis model assessed as reduction in kidney tissue fungal burden at 30 mg/kg/day, po administered 24 hrs post infection measured 7 days post infection by colony count method; assay type: functional, organism-based; outline: as §7
[28] = tested on: Nakaseomyces glabratus; test: as §4, with “against 1.04” for “against 2.44”, “at 25” for “at 1”; assay type: functional, organism-based
[29] = tested on: Nakaseomyces glabratus; test: Fungistatic activity against Candida glabrata isolate 4205 assessed as 99.9% reduction of initial fungal load at 8 times MIC after 48 hrs using colony count method by time-kill method; assay type: functional, organism-based
[30] = tested on: Nakaseomyces glabratus; test: as §4, with “at 15” for “at 1”, “mg/kg/day, po” for “mg/kg/day, ip”; assay type: functional, organism-based; outline: as §7
[31] = tested on: Nakaseomyces glabratus; test: as §4, with “against 1.04” for “against 2.44”, “at 30” for “at 1”, “mg/kg/day, po” for “mg/kg/day, ip”; assay type: functional, organism-based; outline: as §7

| Structure (SMILES) | Activity [1] | MIC [2] | Activity [3] | MIC [4] | Activity [5] | MIC [6] | MIC [7] | MIC [8] | Activity [9] | Activity [10] | Activity [11] | Activity [12] | Activity [13] | Activity [14] | Activity [15] | Activity [16] | Activity [17] | Activity [23] | Activity [24] | Activity [25] | other results |
| --- | --- | --- | --- | --- | --- | --- | --- | --- | --- | --- | --- | --- | --- | --- | --- | --- | --- | --- | --- | --- | --- |
| C[C@@H]1[C@H](O)[C@@H](C)/C=C/C=C/C=C/C=C/C=C/C=C/C=C/[C@H](O[C@@H]2O[C@H](C)[C@@H](O)[C@H](N)[C@@H]2O)C[C@@H]2O[C@](O)(C[C@@H](O)C[C@@H](O)[C@H](O)CC[C@@H](O)C[C@@H](O)CC(=O)O[C@H]1C)C[C@H](O)[C@H]2C(=O)O [AMPHOTERICIN B] | Active | 1 µg/mL (≈ 1.08 µM) | Active | 0.5 µg/mL (≈ 0.541 µM) | Active | 1 µg/mL (≈ 1.08 µM) | 0.5 µg/mL (≈ 0.541 µM) | 0.5 µg/mL (≈ 0.541 µM) | Active | Active | Active | Active | Active | Active | Active | Active | Active |  |  |  |  |
| CC[C@H](C)C[C@H](C)CCCCCCCCC(=O)N[C@H]1C[C@@H](O)[C@@H](NCCN)NC(=O)[C@@H]2[C@@H](O)CCN2C(=O)[C@H]([C@H](O)CCN)NC(=O)[C@H]([C@H](O)[C@@H](O)c2ccc(O)cc2)NC(=O)[C@@H]2C[C@@H](O)CN2C(=O)[C@H]([C@@H](C)O)NC1=O [CASPOFUNGIN] | Active |  | inactive |  | Active |  |  |  | Active | inactive | inactive | Active | Active | Active |  |  | Active |  |  |  | MIC [18]: 0.125 µg/mL (≈ 0.114 µM); MIC [19]: 0.25 µg/mL (≈ 0.229 µM); MIC [20]: 0.25 µg/mL (≈ 0.229 µM); MIC [21]: ≤ 0.03 µg/mL; MIC [22]: 0.25 µg/mL (≈ 0.229 µM) |
| OC(Cn1cncn1)(Cn1cncn1)c1ccc(F)cc1F [FLUCONAZOLE] | Active | 4 µg/mL (≈ 13.1 µM) |  | 1 µg/mL (≈ 3.27 µM) | Active | 16 µg/mL (≈ 52.2 µM) | 32 µg/mL (≈ 104 µM) | > 64 µg/mL | Active |  |  | Active | Active |  | Active | Active | Active | Active | Active | Active | Activity [26]: Active; Activity [27]: inactive; Activity [28]: inactive; Activity [29]: Active |
| CC[C@@H]([C@H](C)O)n1ncn(-c2ccc(N3CCN(c4ccc(OC[C@@H]5CO[C@@](Cn6cncn6)(c6ccc(F)cc6F)C5)cc4)CC3)cc2)c1=O [POSACONAZOLE] | Active | ≤ 0.03 µg/mL |  | ≤ 0.03 µg/mL | Active | 0.06 µg/mL (≈ 0.0856 µM) | 0.25 µg/mL (≈ 0.357 µM) | 0.5 µg/mL (≈ 0.713 µM) |  |  |  | Active | Active | inactive | Active | Active | Active | Active | Active | Active | Activity [26]: Active; Activity [27]: Active; Activity [28]: Active; Activity [29]: Active; Activity [30]: Active; Activity [31]: Active |
